Data on 22 compounds can be found in ChEMBL document CHEMBL3785037, “Compound profiling and 3D-QSAR studies of hydrazone derivatives with activity against intracellular Trypanosoma cruzi” (Bioorg Med Chem, 2016).

The nature of data set [1]: Cytotoxicity against mouse NIH/3T3 cells after 4 days by CellTiter-Glo luminiscence assay. Format: cell-based, NIH3T3. Conditions: read-out: TC50. The gist of the method: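 Mouse embryonic fibroblasts were seeded at 1x10^3 cells/well onto pre-dispensed compounds (top concentration 100 μM) for 4 days at 37 °C, 5% CO2. Controls were 0.5% DMSO (100% viable) and amphotericin B 50 μM (100% toxicity). Viability was measured as ATP by CellTiter-Glo luminescence at room temperature. TC50 was obtained by nonlinear regression.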
(Cellular ATP, detected with luciferase, serves as a proxy for viable cell number.)

For another data set, the system named is HepG2. In words: Cytotoxicity against human HepG2 cells 48 hrs by CellTiter-Glo luminiscence assay. Format: functional. Conditions: HepG2, 48 h, read-out: TC50 (the source's name). In short, it runs like this:
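Human hepatoma cells were plated at 3,000 cells/well onto pre-dispensed compounds, handled as for the fibroblast assay, and incubated 48 h at 37 °C, 5% CO2. ATP-based viability was read by CellTiter-Glo luminescence after room-temperature incubation. TC50 was obtained by nonlinear regression.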

The next data set deals with Trypanosoma cruzi. In words: Antitrypanosomal activity against intracellular amastigotes stage of recombinant Trypanosoma cruzi Tulahuen expressing beta galactosidase infected in NIH/3T3 cells assessed as growth inhibition after 4 days by HTS-ready assay. In kind it is functional, organism-based. Conditions: NIH3T3, 96 h; for pIC50: read-out: IC50; for IC50: read-out: pIC50 (converted). In short, it runs like this: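 NIH-3T3 fibroblasts were mixed 1:1 with β-galactosidase-expressing Tulahuen trypomastigotes from LLC-MK2 culture supernatants, at 1x10^3 cells/well, onto pre-dispensed compounds (50 to 0.00085 μM, DMSO ≤0.5%). Cultures were held 4 days at 37 °C, 5% CO2. Resorufin-β-D-galactopyranoside (5 µM in PBS with Igepal) was added for 4 h at room temperature, and fluorescence was read at 531/595 nm. Untreated parasites served as negative control.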

Each structure is given as a SMILES string. pIC50: −log10 of the molar value.

Take `NC(=S)N/N=C/CSc1ccccc1Cl`: the CC50 at 96 h in data set [1] was over 50.1 µM. The CC50 in the data set with HepG2 was over 100 µM. In addition, in the data set with Trypanosoma cruzi, the pIC50 – broadly, the negative decadic logarithm of the IC50, by convention in mol/L – is 5.51 and the IC50 is 3.09 µM.

`NC(=S)N/N=C/CSc1ccc(Cl)cc1`: the CC50 at 96 h in data set [1] was determined as 39.8 µM. The CC50 in the data set on HepG2 turned out to be 75.9 µM. Moreover, in the data set with Trypanosoma cruzi, the pIC50 was 5.68 and the IC50 was 2.09 µM.

As to `COc1ccc(SC/C=N/NC(N)=S)cc1`, the CC50 at 96 h in data set [1] came out at 0.52 µM. In addition, the CC50 in the data set with HepG2 is over 100 µM. Also, in the data set with Trypanosoma cruzi, the pIC50 is 4.76 and the IC50 was 17.4 µM.

Regarding `Cc1ccc(C)c(SC/C=N/NC(N)=S)c1`, in data set [1], the CC50 at 96 h is 20.9 µM. The CC50 with HepG2 was over 100 µM. Also, in the data set on Trypanosoma cruzi, the negative-log IC50 (pIC50) is 5.49 and the IC50 is 3.24 µM.

For `CC/C(=N\Nc1nc(-c2ccccc2)cs1)c1cccc(Br)c1`, the CC50 at 96 h in data set [1] is 26.3 µM. In addition, the CC50 in the data set on HepG2 is over 100 µM. In the data set on Trypanosoma cruzi, the pIC50 is 4.74 and the IC50 is 18.2 µM.

With `Cc1ccccc1SC/C=N/NC(N)=S`, the CC50 at 96 h in data set [1] was over 50.1 µM. For the same compound, in the data set on HepG2, the CC50 is over 100 µM. Further, in the data set with Trypanosoma cruzi, the pIC50 was 5.31 and the IC50 was 4.9 µM.

Turning to `CC/C(=N\Nc1nc(-c2ccc(C)cc2)cs1)c1cccc(Br)c1`, in data set [1], the CC50 at 96 h is over 50.1 µM. In addition, in the data set on HepG2, the CC50 is over 100 µM. For the same compound, in the data set with Trypanosoma cruzi, the pIC50 was 4.58 and the IC50 was 26.3 µM.

Regarding `CC/C(=N\Nc1nc(-c2ccc(OC)cc2)cs1)c1cccc(Br)c1`, the CC50 at 96 h in data set [1] is over 50.1 µM. Further, the CC50 with HepG2 is over 100 µM. In the data set on Trypanosoma cruzi, the pIC50 is 4.52 and the IC50 was 30.2 µM.

With `C/C(=N\Nc1nc(-c2ccc(Cl)cc2)cs1)c1ccccn1`, the CC50 at 96 h in data set [1] was 5.25 µM. Moreover, in the data set with HepG2, the CC50 is over 100 µM. Also, in the data set with Trypanosoma cruzi, the pIC50 was 5.98 and the IC50 is 1.05 µM.

`NC(=S)N/N=C/CSc1ccc(Br)cc1`: the CC50 at 96 h in data set [1] was determined as 28.8 µM. Also, the CC50 in the data set with HepG2 was 53.7 µM. For the same compound, in the data set on Trypanosoma cruzi, the pIC50 is 5.79 and the IC50 is 1.62 µM.

Turning to `COc1ccc(-c2csc(N/N=C(\C)c3ccc(Cl)c(Cl)c3)n2)cc1`, in data set [1], the CC50 at 96 h was over 50.1 µM. In addition, the CC50 in the data set on HepG2 is over 100 µM. Besides, in the data set on Trypanosoma cruzi, the pIC50 is 4.77 and the IC50 is 17 µM.

For the compound `C/C(=N\Nc1nc(-c2cccc3ccccc23)cs1)c1ccccn1`, in data set [1], the CC50 at 96 h turned out to be 4.47 µM. The CC50 with HepG2 is over 100 µM. Further, in the data set with Trypanosoma cruzi, the negative logarithm of the IC50 (pIC50) was 6.03 and the IC50 is 0.933 µM.

For the compound `C/C(=N\Nc1nc(-c2ccc(F)cc2)cs1)c1ccc(Cl)c(Cl)c1`, the CC50 at 96 h in data set [1] was determined as 28.2 µM. In addition, the CC50 with HepG2 was over 100 µM. Also, in the data set with Trypanosoma cruzi, the pIC50 is 4.79 and the IC50 was 16.2 µM.

`Cc1cccc(SC/C=N/NC(N)=S)c1`: the CC50 at 96 h in data set [1] is over 50.1 µM. Further, the CC50 in the data set with HepG2 was over 100 µM. For the same compound, in the data set with Trypanosoma cruzi, the pIC50 is 5.49 and the IC50 is 3.24 µM.

On to `NC(=S)N/N=C/CSc1cc(Cl)ccc1Cl`, for which the CC50 at 96 h in data set [1] was over 50.1 µM. In addition, in the data set with HepG2, the CC50 was over 100 µM. Also, in the data set on Trypanosoma cruzi, the pIC50 was 5.59 and the IC50 is 2.57 µM.

With `C/C(=N\Nc1nc(C)cs1)c1ccc(Cl)c(Cl)c1`, the CC50 at 96 h in data set [1] is 38.9 µM. Moreover, the CC50 in the data set on HepG2 is over 100 µM. Moreover, in the data set with Trypanosoma cruzi, the pIC50 is 5.08 and the IC50 is 8.32 µM.

Regarding `C(=N\Nc1nc(-c2cccc3ccccc23)cs1)/c1ccccn1`, the CC50 at 96 h in data set [1] came out at 7.24 µM. The CC50 in the data set on HepG2 is over 100 µM. Also, in the data set on Trypanosoma cruzi, the pIC50 is 5.47 and the IC50 was 3.39 µM.

With `C/C(=N\Nc1nc(-c2ccccc2)c(C)s1)c1ccc(Cl)c(Cl)c1`, the CC50 at 96 h in data set [1] came to 28.2 µM. Besides, in the data set on HepG2, the CC50 is over 100 µM. In the data set with Trypanosoma cruzi, the pIC50 was 5.31 and the IC50 is 4.9 µM.

As to `CC/C(=N\Nc1nc(-c2ccc(Br)cc2)c(C)s1)c1cccc(Br)c1`, the CC50 at 96 h in data set [1] was found to be 33.1 µM. In addition, the CC50 in the data set on HepG2 was over 100 µM. Also, in the data set with Trypanosoma cruzi, the pIC50 is 4.61 and the IC50 was 24.5 µM.

As for `NC(=S)N/N=C/CSc1ccc(F)cc1`, in data set [1], the CC50 at 96 h is over 50.1 µM. Also, in the data set on HepG2, the CC50 was over 100 µM. For the same compound, in the data set on Trypanosoma cruzi, the pIC50 is 5.23 and the IC50 was 5.89 µM.

As to `CC/C(=N\Nc1nc(-c2cccc([N+](=O)[O-])c2)cs1)c1cccc(Br)c1`, in data set [1], the CC50 at 96 h worked out at 38 µM. Moreover, the CC50 in the data set with HepG2 was over 100 µM. For the same compound, in the data set with Trypanosoma cruzi, the pIC50 was 4.64 and the IC50 was 22.9 µM.

In the case of `Cc1ccc(SC/C=N/NC(N)=S)cc1`, in data set [1], the CC50 at 96 h was over 50.1 µM. Further, the CC50 with HepG2 is over 100 µM. Further, in the data set on Trypanosoma cruzi, the pIC50 is 5.19 and the IC50 was 6.46 µM.
